Source: ChEMBL document CHEMBL3875165, “Novel broad-spectrum and long-acting parenteral cephalosporins having an acyl cyanamide moiety at the C-3 terminal: Synthesis and structure-activity relationships” (Eur J Med Chem, 2016)

Assays:
[1] = AUC (0 to infinity) in monkey at 20 mg/kg, iv administered as bolus dose by HPLC method; assay type: ADME, organism-based, Macaca mulatta; parameters: dose 20 mg/kg, time infinity, route intravenous; conditions: rhesus monkey, in vivo
Method in brief: (§1)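 Three monkeys per group received a single iv bolus of 20 mg/kg (1 mL/kg). Plasma levels were measured by HPLC. AUC0-∞, CLtot and T1/2 came from a 2-compartment fit.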

[2] = Half life in monkey at 20 mg/kg, iv administered as bolus dose by HPLC method; assay type: ADME, organism-based, Macaca mulatta; conditions: rhesus monkey, in vivo; method in brief: as §1
[3] = Total clearance in monkey at 20 mg/kg, iv administered as bolus dose by HPLC method; assay type: ADME, organism-based, Macaca mulatta; conditions: rhesus monkey, in vivo; method in brief: as §1
[4] = Protein binding in ICR mouse plasma after 30 mins by ultra-filtration method; assay type: ADME, cell-free; conditions: read-out: PPB (converted)
Method in brief: (§2)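 Mouse or monkey plasma was adjusted to pH 7 with CO2 and spiked with compound to a final 10 µg/ml. It was incubated 30 min at 37 °C, then ultrafiltered by centrifugation at 3200 rpm for 30 min at 25 °C. Free drug in the filtrate was measured by bioassay to give the bound fraction.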

[5] = Protein binding in cynomolgus monkey plasma after 30 mins by ultra-filtration method; assay type: ADME, cell-free, Macaca fascicularis; conditions: read-out: PPB (converted); method in brief: as §2
Staphylococcus aureus = assay: Antibacterial activity against Staphylococcus aureus SMITH after 20 hrs by agar dilution method; assay type: functional
Method in brief: (§3)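 Agar dilution MIC on Sensitivity Disk Agar-N with 2-fold serial drug dilutions. Overnight Mueller Hinton broth cultures were diluted to about 10^6 CFU/mL, and 1 µL spots were applied. Plates were incubated 20 h at 37 °C before scoring.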

Streptococcus pneumoniae [6] = assay: Antibacterial activity against penicillin-resistant Streptococcus pneumoniae SR16675 after 20 hrs by agar dilution method; assay type: functional; conditions: SR16675, 20 h
Method in brief: (§4)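 Agar dilution on Sensitivity Disk Agar-N. Overnight Mueller Hinton broth cultures were diluted to about 10^6 CFU/mL, and 1 µL spots were placed on agar plates holding 2-fold serial dilutions of antibiotic. Plates were incubated 20 h at 37 °C and then MICs were scored.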

Streptococcus pneumoniae [7] = assay: Antibacterial activity against penicillin-resistant Streptococcus pneumoniae SR16750 after 20 hrs by agar dilution method; assay type: functional; conditions: SR16750, 20 h; method in brief: as §4
Haemophilus influenzae [8] = assay: Antibacterial activity against beta-lactamase non-producing penicillin-resistant Haemophilus influenzae SR11435 after 20 hrs by agar dilution method; assay type: functional; conditions: SR11435, 20 h; method in brief: as §4
Haemophilus influenzae [9] = assay: Antibacterial activity against beta-lactamase non-producing penicillin-resistant Haemophilus influenzae SR24106 after 20 hrs by agar dilution method; assay type: functional; conditions: SR24106, 20 h; method in brief: as §4
Moraxella catarrhalis = assay: Antibacterial activity against Moraxella catarrhalis SR24290 after 20 hrs by agar dilution method; assay type: functional; conditions: SR24290, 20 h; method in brief: as §3
Escherichia coli = assay: Antibacterial activity against Escherichia coli NIHJ JC-2 after 20 hrs by agar dilution method; assay type: functional; conditions: NIHJ JC-2, 20 h; method in brief: as §3
[10] = Half life in mouse at 20 mg/kg, iv administered as bolus dose by band-culture bioassay; conditions: in vivo
[11] = Total clearance in mouse at 20 mg/kg, iv administered as bolus dose by band-culture bioassay; conditions: in vivo
[12] = AUC (0 to infinity) in mouse at 20 mg/kg, iv administered as bolus dose by band-culture bioassay; conditions: in vivo

Row | SMILES | AUC [1] [ng·h/mL] | half-life [2] [h] | clearance [3] [mL/min/kg] | fraction unbound at 0.5 h [4] | fraction unbound at 0.5 h [5] | MIC (Staphylococcus aureus) [µg/mL] | MIC (Streptococcus pneumoniae [6]) [µg/mL] | MIC (Streptococcus pneumoniae [7]) [µg/mL] | MIC (Haemophilus influenzae [8]) [µg/mL] | MIC (Haemophilus influenzae [9]) [µg/mL] | MIC (Moraxella catarrhalis) [µg/mL] | MIC (Escherichia coli) [µg/mL] | half-life [10] [h] | clearance [11] [mL/min/kg] | AUC(0-inf) [12] [ng·h/mL]
1 | CCO/N=C(\C(=O)N[C@@H]1C(=O)N2C(C(=O)[O-])=C(/C=C/C[n+]3ccc(-c4c[nH]c(/C([O-])=N/C#N)c4C)cc3)CS[C@H]12)c1csc(N)n1.[Na+] | 42200 | 5.19 | 0.4 | 0.54 | 0.16 | 0.25 | 0.125 | 0.125 | 0.063 | 0.125 | 4 | 0.125 | 0.86 | 15.2 | 22000
2 | CCO/N=C(\C(=O)N[C@@H]1C(=O)N2C(C(=O)[O-])=C(/C=C/C[n+]3ccc(-c4c[nH]c(/C([O-])=N/C#N)c4)cc3)CS[C@H]12)c1csc(N)n1.[Na+] | 20200 | 4.25 | 0.84 | 0.75 | 0.3 | 0.25 | 0.125 | 0.25 | 0.063 | 0.125 | 8 | 0.125 | 0.93 | 18.9 | 17600
3 | CCO/N=C(\C(=O)N[C@@H]1C(=O)N2C(C(=O)[O-])=C(/C=C/C[n+]3ccc(-c4cc(/C([O-])=N/C#N)n(C)c4)cc3)CS[C@H]12)c1csc(N)n1.[Na+] | 32100 | 4.08 |  | 0.67 | 0.23 | 0.5 | 0.25 | 0.5 | 0.063 | 0.125 | 8 | 0.25 | 0.87 | 12.8 | 26000
4 | CCO/N=C(\C(=O)N[C@@H]1C(=O)N2C(C(=O)[O-])=C(/C=C/C[n+]3ccc(-c4cc(/C([O-])=N/C#N)n(C)n4)cc3)CS[C@H]12)c1csc(N)n1.[Na+] | 21800 | 2.96 | 0.81 | 0.59 | 0.41 | 0.5 | 0.125 | 0.5 | 0.063 | 0.25 | 8 | 0.25 | 0.82 | 13.2 | 21300
5 | CCO/N=C(\C(=O)N[C@@H]1C(=O)N2C(C(=O)[O-])=C(/C=C\C[n+]3ccc(-c4cc(/C([O-])=N/C#N)[nH]n4)cc3)CS[C@H]12)c1csc(N)n1.[Na+] |  |  |  |  |  | 0.25 | 0.5 | 1 | 0.25 | 0.5 | 1 | 0.125 |  |  | 
6 | CCO/N=C(\C(=O)N[C@@H]1C(=O)N2C(C(=O)[O-])=C(/C=C/C[n+]3ccc(-c4cc(/C([O-])=N/C#N)[nH]n4)cc3)CS[C@H]12)c1csc(N)n1.[Na+] | 35400 | 4.43 | 0.48 | 0.75 | 0.27 | 0.25 | 0.125 | 0.25 | 0.063 | 0.125 | 2 | 0.125 | 1.03 | 19.2 | 17400
7 | CCO/N=C(\C(=O)N[C@@H]1C(=O)N2C(C(=O)[O-])=C(/C=C/C[n+]3ccc(-n4ccc(/C([O-])=N/C#N)n4)cc3)CS[C@H]12)c1csc(N)n1.[Na+] | 32100 | 2.8 | 0.54 | 0.86 | 0.14 | 0.5 | 0.25 | 0.5 | 0.063 | 0.125 | 2 | 0.125 | 0.87 | 19.8 | 16800
8 | CCO/N=C(\C(=O)N[C@@H]1C(=O)N2C(C(=O)[O-])=C(/C=C/C[n+]3ccc(-c4csc(/C([O-])=N/C#N)n4)cc3)CS[C@H]12)c1csc(N)n1.[Na+] | 48000 | 5.16 |  | 0.69 | 0.23 | 0.5 | 0.125 | 0.25 | 0.063 | 0.25 | 2 | 0.125 | 0.74 | 12.2 | 27400
9 | CCO/N=C(\C(=O)N[C@@H]1C(=O)N2C(C(=O)[O-])=C(C[n+]3ccc(-c4cc(/C([O-])=N/C#N)[nH]n4)cc3)CS[C@H]12)c1nc(N)sc1Cl.[Na+] |  |  |  | 0.43 |  | 1 | 0.125 | 0.25 | 0.25 | 2 | 0.125 | 2 | 0.59 | 8 | 41500
10 | CCO/N=C(\C(=O)N[C@@H]1C(=O)N2C(C(=O)[O-])=C(C=CC[n+]3ccc(-c4cc(/C([O-])=N/C#N)[nH]n4)cc3)CS[C@H]12)c1csc(N)n1.[Na+] |  |  |  | 0.76 |  | 0.25 | 0.25 | 0.5 | 0.125 | 0.25 | 1 | 0.125 | 0.85 | 19.1 | 17400
11 | CCCO/N=C(\C(=O)N[C@@H]1C(=O)N2C(C(=O)[O-])=C(C[n+]3ccc(-c4cc(/C([O-])=N/C#N)[nH]n4)cc3)CS[C@H]12)c1csc(N)n1.[Na+] (stereo in doubt) |  |  |  | 0.63 |  | 0.5 | 0.25 | 0.5 | 0.063 | 1 | 1 | 1 | 0.98 | 37.4 | 8900
12 | CCO/N=C(\C(=O)N[C@@H]1C(=O)N2C(C(=O)[O-])=C(C[n+]3ccc(-c4cc(/C([O-])=N/C#N)[nH]n4)cc3)CS[C@H]12)c1csc(N)n1.[Na+] (stereo in doubt) |  |  |  | 0.77 |  | 1 | 0.25 | 0.5 | 0.063 | 0.25 | 0.5 | 0.5 | 1.14 | 30.8 | 10800
13 | CO/N=C(\C(=O)N[C@@H]1C(=O)N2C(C(=O)[O-])=C(C[n+]3ccc(-c4cc(/C([O-])=N/C#N)[nH]n4)cc3)CS[C@H]12)c1csc(N)n1.[Na+] (stereo in doubt) |  |  |  | 0.85 |  | 1 | 0.25 | 0.5 | 0.063 | 0.25 | 2 | 0.25 | 0.91 | 18.4 | 18100
14 | N#C/N=C(\[O-])c1cc(-c2cc[n+](CC3=C(C(=O)[O-])N4C(=O)[C@@H](NC(=O)/C(=N\OCCF)c5csc(N)n5)[C@H]4SC3)cc2)n[nH]1.[Na+] (stereo in doubt) |  |  |  | 0.76 |  | 1 | 0.25 | 0.5 | 0.063 | 0.125 | 1 | 0.25 | 1.06 | 26.2 | 12700
